Test system: Hepatitis C virus
Experiment: Antiviral activity against Hepatitis C virus assessed as inhibition of viral replication after 24 hrs by cell based luciferase reporter gene assay
Assay type: functional, organism-based
Settings: Hepacivirus hominis, 72 h, in the assay text read “after 3 days” for “after 24 hrs”
How it was run: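 Subgenomic HCV RNA replicon cells carrying luciferase (LucNeo#2), maintained in DMEM with 10% FBS, antibiotics and 1 mg/ml geneticin. Seeded at 50,000 cells/ml without geneticin and incubated 24 h. Medium then replaced with medium containing serial compound dilutions for 3 days. Cells washed with PBS and lysed for 10 min; luciferase activity in the lysate read by luminometer.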

Compound	EC50 [µM]
CCCCn1c(=O)c2ccccc2c2cc(C(O)(C(F)(F)F)C(F)(F)F)c(C)cc21	5.6
CCCCn1c(=O)c2c(OC)cccc2c2cc(C(O)(C(F)(F)F)C(F)(F)F)ccc21	9.96
CCCCn1c(=O)c2ccccc2c2c(OC)c(C(O)(C(F)(F)F)C(F)(F)F)ccc21	7.2
O=c1c2ccccc2c2cc(C(O)(C(F)(F)F)C(F)(F)F)ccc2n1Cc1ccc2ccccc2c1	8.8
CCCCn1c(=O)c2ccccc2c2cc(C(O)(C(F)(F)F)C(F)(F)F)c(F)cc21	5.3
CCCCn1c(=O)c2ccccc2c2cc(C(O)(C(F)(F)F)C(F)(F)F)cc(C)c21	2.1
CCCCn1c(=O)c2ccccc2c2cc(C(O)(C(F)(F)F)C(F)(F)F)c(OC)cc21	3.4
CCCCn1c(=O)c2ccc(OC)cc2c2cc(C(O)(C(F)(F)F)C(F)(F)F)ccc21	16.6
CCCCn1c(=O)c2cccc(OC)c2c2cc(C(O)(C(F)(F)F)C(F)(F)F)ccc21	5
CCCCn1c(=O)c2ccccc2c2cc(C(O)(C(F)(F)F)C(F)(F)F)ccc21	3.2
CCCCn1c(=O)c2ccccc2c2cc(C(O)(C(F)(F)F)C(F)(F)F)cc(F)c21	2.4
CCCCn1c(=O)c2ccccc2c2cc(C(O)(C(F)(F)F)C(F)(F)F)cc(OC)c21	1.1
CCCCn1c(=O)c2cc(OC)ccc2c2cc(C(O)(C(F)(F)F)C(F)(F)F)ccc21	0.98
CCCCn1c(=O)c2ccccc2c2cc(C(O)(C(F)(F)F)C(F)(F)F)c(OC)c(OC)c21	2.6
CCCCn1c(=O)c2ccccc2c2c(OC)c(C(O)(C(F)(F)F)C(F)(F)F)cc(OC)c21	5.7
COCCn1c(=O)c2ccccc2c2cc(C(O)(C(F)(F)F)C(F)(F)F)ccc21	5.4
CCCCn1c(=O)c2cc3c(cc2c2cc(C(O)(C(F)(F)F)C(F)(F)F)ccc21)OCO3	2.3

More lines, now with the values ahead:

EC50 [µM]	Compound
0.05	CCCCn1c(=O)c2cc(OC)ccc2c2cc(C(O)(C(F)(F)F)C(F)(F)F)c3c(c21)OCO3
9.8	CCCCn1c(=O)c2ccccc2c2c(OC)c(C(O)(C(F)(F)F)C(F)(F)F)c3c(c21)OCO3
12	CCCCn1c(=O)c2cc(OC)ccc2c2c(OC)c(C(O)(C(F)(F)F)C(F)(F)F)c3c(c21)OCO3
0.29	CCCCn1c(=O)c2ccccc2c2cc(C(O)(C(F)(F)F)C(F)(F)F)c3c(c21)OCO3
1.8	CCCCn1c(=O)c2cc(OC)ccc2c2cc(C(O)(C(F)(F)F)C(F)(F)F)c(OC)c(OC)c21
1.73	CCCCn1c(=O)c2cc3c(cc2c2cc(C(O)(C(F)(F)F)C(F)(F)F)c4c(c21)OCO4)OCO3
0.18	CCCCn1c(=O)c2cc(OC)ccc2c2cc(C(O)(C(F)(F)F)C(F)(F)F)c(OC)cc21
0.51	CCCCn1c(=O)c2cc(OC)ccc2c2cc(C(O)(C(F)(F)F)C(F)(F)F)cc(OC)c21
6.1	CCCCn1c(=O)c2cc(OC)ccc2c2c(OC)c(C(O)(C(F)(F)F)C(F)(F)F)cc(OC)c21

Test system: Bovine viral diarrhea virus 1
Experiment: Antiviral activity against Bovine viral diarrhea virus assessed as inhibition of viral replication after 24 hrs by cell based luciferase reporter gene assay
Assay type: functional, organism-based
Settings: Bovine viral diarrhea virus isolates and strains

Compound	EC50 [µM]
Cc1ncc2c3ccccc3n(C)c2c1C	0.0035
